Assay results of several laboratories.
Compare with care: the assays were run in different laboratories.
Target: Serine/threonine-protein kinase PAK 6 (PAK6, Homo sapiens, UniProt Q9NQU5)

O=C(NC[C@@H]1[C@H]2CN(C(=O)OCc3cc(C(F)(F)F)cc(C(F)(F)F)c3)C[C@@H]12)c1ccc2[nH]nnc2c1 has a remaining binding of 93% (cell-free assay; competition with immobilised ligand; 1 µM).
With COc1cnc(Nc2cccc(S(N)(=O)=O)c2)nc1N1CCN(c2ccccc2)C(=O)C1 the remaining binding was 100% (binding; competition with immobilised ligand; 1 µM).
For O=C(NCCCN1CCOCC1)c1ccc(Nc2nccc(-c3cc4ccccc4s3)n2)cc1, the remaining binding was 90% (binding; competition with immobilised ligand; 1 µM).
c1cncc(-c2cccc(Nc3nccc(NC4CCCCC4)n3)c2)c1 has a remaining binding of 60% (binding; competition with immobilised ligand; 10 µM).
C[C@H](c1ccnc(Nc2nc3ccc(-c4cc(N(C)C)ncn4)cc3[nH]2)c1)N1CCN(C(=O)CC(F)(F)F)CC1 has a remaining binding of 100% (cell-free assay; competition with immobilised ligand; 0.1 µM).
CN(CCCC(F)(F)F)c1nccc(-c2cnn3ncccc23)n1 has a remaining binding of 100% (binding; 1 µM).
The remaining binding of COc1ncc2cc3ccccc3nc2c1C#N is reported as 94% (cell-free assay; competition with immobilised ligand; 5 µM).
The remaining binding of CN(C)c1ncc(F)c(-c2cnn3ncccc23)n1 is reported as 100% (binding; 1 µM).
O=C(c1ccc(Nc2nccc(-c3cc4ccccc4s3)n2)cc1)N1CCC(N2CCCC2)CC1 has a remaining binding of 100% (binding; competition with immobilised ligand; 1 µM).
C[C@@H](c1ccc(-n2cnc3c(N)ncnc32)cc1)N1CCc2nn(C)c(Cc3ccccc3)c2C1=O has a remaining binding of 96% (binding; competition with immobilised ligand; 0.1 µM).
Cc1noc([C@H]2C[C@@H](c3ccc(C(F)(F)F)cc3)CN(C(=O)N3CCS(=O)(=O)C3)C2)n1 has a remaining binding of 100% (cell-free assay; competition with immobilised ligand; 1 µM).
O=C(NCC1CCOCC1)c1n[nH]cc1NC(=O)c1c(F)cccc1F has a remaining binding of 86% (binding; competition with immobilised ligand; 1 µM).
For CNC(=O)Nc1ccc2c(c1)CC[C@@]21OC(=O)N(CC(=O)N(Cc2ccc(F)cc2)[C@@H](C)C(F)(F)F)C1=O, the remaining binding was 91% (cell-free assay; competition with immobilised ligand; 1 µM).
COc1ccnn2ncc(-c3ccnc(N(C)C)n3)c12 gave a remaining binding of 97% (binding; 1 µM).
With CC1=C(C#N)[C@@H](c2ccc3[nH]nc(C)c3c2)C(C#N)=C(c2ccc(Cl)cc2)N1 the remaining binding was 100% (cell-free assay; competition with immobilised ligand; 1 µM).
CC1CCCN1c1nccc(-c2cnn3ncccc23)n1 (stereo not drawn) gave a remaining binding of 100% (binding; 1 µM).
The remaining binding of O=C(NCCCN1CCOCC1)c1ccc(Nc2ncc(Cl)c(-c3ccc(Cl)s3)n2)cc1 is reported as 74% (binding; competition with immobilised ligand; 1 µM).
N[C@@H]1CCN(c2nccc(-c3cnn4ncccc34)n2)C1 has a remaining binding of 100% (binding; 1 µM).
The remaining binding of Nc1ncc2c(n1)-c1c([nH]c3ccc(C#CC4CC4)cc13)CCCC2 is reported as 94% (binding; competition with immobilised ligand; 1 µM).
For C[C@@H]1CCN(c2nccc(-c3cnn4ncccc34)n2)C1, the remaining binding was 87% (binding; 1 µM).
For CCCCN(CCCC)C(=O)CN1C[C@@H](c2cc(OC)c3c(c2)OCO3)[C@H](C(=O)O)[C@H]1CC(C)(C)CCC, the remaining binding was 100% (cell-free assay; competition with immobilised ligand; 1 µM).
